Arrestin-AP2 inh – inhibitors of human beta-arrestin and AP2 interaction | FITC-arrestin peptide / GST-AP2 beads, flow cytometry; AP2 beta2 appendage carries R879A mutation | AID 504490 | inhibition, % at 10 µM | hit rate 0.31% among 340,000;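 active means inhibition above a set limit, near 3 SD of compounds lacking own fluorescence, cut at about 54% in these data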;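 further: plate controls were DMSO wells for no effect and 5 µM unlabelled arrestin peptide for full effect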
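Assay system: GST-AP2 R879A bound to glutathione beads, E. coli-expressed; Medium: PBS with 0.05% Tween 20 and 0.1% BSA; Also added: fluorescein-tagged arrestin peptide at 50 nM final; Timing: 12 min plus 1 h, RT; Measured by: flow cytometry, FL1 (488/535 nm); Evaluation: percent drop in bead-associated FITC signal.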
hiPSC survival – increases survival of single human iPS cells; hiPSC single-cell survival, ATPlite luminescence; 100% = ROCK inhibitor wells, 0% = DMSO; survival enhancement, % at 20 µM; hit rate 0.044% among 360,000; in the data active means survival enhancement above about 18%;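 further: cells exposed to compounds for 16 hours before the ATP read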
FAS TE block – blocks the thioesterase domain of human fatty acid synthase | P49327 | recombinant FAS-TE, OMFH fluorogenic substrate, fluorescence endpoint | inhibition, % at 15 µM | hit rate 0.67% among 360,000 | AID 602261;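 active means compounds whose normalised, plate-corrected inhibition of enzyme fluorescence in the single-dose primary screen is 50% or more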;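 further: 0% = DMSO with enzyme and 100% = substrate without enzyme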
SENP1 inh – SENP1 (human) catalytic domain inhibition | Q9P0U3 | AID 624204 | hit rate 0.21% among 360,000 | inhibition, % at 10 µM | recombinant SENP1 catalytic domain, CyPet-SUMO1-YPet FRET cleavage;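 active means inhibition at least 30% at 10 µM, raw YFP signal under a set limit, fluorescence ratio 0.5 to 1.5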;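 further: 0% = enzyme with DMSO and 100% = no enzyme wells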
Target sequence (Q9P0U3 419-644 limits assumed): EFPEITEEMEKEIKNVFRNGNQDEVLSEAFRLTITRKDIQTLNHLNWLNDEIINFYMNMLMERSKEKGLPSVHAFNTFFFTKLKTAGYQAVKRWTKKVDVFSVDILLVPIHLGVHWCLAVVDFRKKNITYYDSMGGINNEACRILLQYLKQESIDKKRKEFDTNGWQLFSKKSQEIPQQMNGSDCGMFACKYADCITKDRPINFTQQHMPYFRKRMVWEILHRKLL
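Assay system – human recombinant His6-tagged SENP1 catalytic domain enzyme · Input – SENP1 enzyme, 20 pM final · Buffer or medium – Tris pH 8 buffer plus EDTA, NaCl, BME, BSA, NP40, catalase · Schedule – 50 min reaction at room temperature · Technique – FRET read of cyan and yellow fluorescence · Control set – no-enzyme wells low, DMSO-plus-enzyme wells high control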
H9c2 protect – modulators protecting cardiomyocytes from myocardial damage | H9c2 cardiomyocytes, H2O2 injury protection, ATPLite, 2 h | protection from H2O2 cell death, % at 20 µM | hit rate 0.63% among 360,000;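 active means compounds giving at least 50% protection of heart cells from peroxide-induced death in the single-dose screen, raw or plate-pattern-corrected value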;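 further: 0% = DMSO wells with peroxide and 100% = DMSO wells without peroxide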
NR3A LBD binder – NR3A (human) ligand-binding domain modulation. hit rate 2.5% among 340,000. Tm shift relative to glycine control, % at 25 µM. NR3A LBD differential scanning fluorimetry, Tm shift; 0% = protein alone, 100% = glycine-bound protein;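 active means melting temperature shift of at least 10% of the positive control shift, at one fixed dose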
Arr-AP2 CP1 – inhibitors of human beta-arrestin and AP2 interaction. shares compounds with Arrestin-AP2 inh. GST-AP2 beads, FITC arrestin peptide binding, flow cytometry; GST-fused beta2-adaptin appendage, R879A mutant. inhibition, % at 10 µM. hit rate 2% among 1,300;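 active means inhibition above a set limit, roughly 3 SD of non-fluorescent compound noise, cut at about 38% in these data; inactive means inhibition at or below that limit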;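 further: loss of bead fluorescence from 50 nM FITC arrestin peptide bound to appendage; 0% = negative control wells and 100% = excess unlabelled arrestin peptide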
GST GSH counter – disrupts GST binding to glutathione beads, arrestin-AP2 artifact; shares compounds with Arrestin-AP2 inh; GST-fluorescein binding to GSH beads, fluorescence, counter-screen; inhibition, % at 10 µM; hit rate 2% among 1,300; AID 588338;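 active means inhibition above 50%, about 3 SD of the inhibition seen with non-fluorescent compounds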;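 further: fluorescein maleimide labelled GST captured on 4 micron glutathione beads; higher means more loss of bead fluorescence from quenching or blocked binding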
The depositor's hits bear a star; . = no result given. Rows were chosen to be rich in hits. Some 4% of all compounds tested hit in one or more screens of this group.

SMILES	Arrestin-AP2 inh	hiPSC survival	FAS TE block	SENP1 inh	H9c2 protect	NR3A LBD binder	Arr-AP2 CP1	GST GSH counter
Cc1ncc(C(O)c2ccc(N(C)C)cc2)n1Cc1ccccc1 (centres undefined)	.	2	-4	2	-6	.	.	.
CCc1nc2c(OCc3c(C)noc3C)cccn2c1N(C=O)Cc1ccccc1	.	0	-10	-6	-1	.	.	.
CC(O)(c1ccccc1)c1nc(-c2ccc(S(C)(=O)=O)cc2)cs1 (centres undefined)	.	1	3	2	7	.	.	.
CC1(C)CCC[C@]2(C)C(CS(=O)c3ccccc3)=C(C=O)CC[C@@H]12 (some centres undefined)	20	0	20	1	5	-4	.	.
CCc1ccc(N=CC23c4ccccc4C(c4ccccc42)C2C(=O)N(c4ccc(OC)cc4)C(=O)C23)cc1 (centres undefined)	3	-2	38	2	1	0	.	.
O=C(CN1C(=O)COc2ccc(Cl)cc21)N1CCCCC1	55*	0	-4	1	3	-2	2	-6
COc1ccc(-c2noc(CN(C(=O)c3ccc4c(c3)OCO4)C(C)C)n2)cc1OC	60*	0	6	2	4	4	-9	-10
C(=N\Nc1nc2ccccc2s1)/c1cccs1	10	-1	19	0	-15	-2	.	.
COc1ccc(OC)c(NC(=O)Nc2cnccn2)c1	56*	0	-3	2	-1	1	7	4
Cc1sc2nc(CC(=O)NN)[nH]c(=O)c2c1C	-9	0	-3	-17	37	-2	.	.
O=C(CN1CCOCC1)Nc1ccc(Cl)cn1	54*	0	-3	0	0	0	10	8
Cc1ccc(C(=O)OCC(=O)N2CCCC2)cc1	64*	0	-1	1	2	1	7	-1
CCCCCCCCN1C(=O)[C@H](CC(=O)NCc2ccc(C)o2)C[C@@]2(C(=O)OCC)CCC=C12	.	.	.	-3	.	.	.	.
COc1cc(NC(=O)C(C)Oc2ccccc2)c(C(=O)O)cc1OC (centres undefined)	-1	2	-7	2	10	0	-6	-5
CCOc1ccc(S(=O)(=O)N2CCCCC2)cc1NC(=O)c1cccnc1OCC	14	0	12	0	-3	0	-7	15
CCOC(=O)C1=C(COC(=O)COc2ccccc2OCC)NC(=O)NC1C (centres undefined)	-4	0	-6	3	6	-2	-1	-11
O=C(Cn1ccnc1)c1ccc(Cl)cc1	55*	0	-2	0	2	-2	-18	0
COc1cc2c(cc1NC(=O)CSc1ccc(Cl)cc1)oc1ccccc12	0	3	20	1	-4	-1	-9	10
O=C(N/N=C/c1cn(-c2ccccc2)nc1-c1cc2ccccc2o1)c1ccccc1Br	4	-3	9	0	16	5	.	.
Cc1cc(C(=O)N/N=C/c2c(C)nn(-c3ccccc3)c2C)n[nH]1	-18	-1	0	-3	18	-1	.	.
Cc1noc(C)c1S(=O)(=O)Nc1ccc2c(c1)C(=O)N([C@H](C)CO)C[C@H](C)[C@@H](CN(C)Cc1ccc(C(=O)O)cc1)O2	60*	0	-9	0	13	0	7	10
O=C1[C@H]2[C@@H](c3ccc(F)cc3)N3C(=O)N(c4cccc(F)c4)C(=O)[C@@]3(Cc3ccccc3)[C@H]2C(=O)N1C1CCCCC1	4	0	46	1	2	-3	.	.
O=c1[nH]c(=O)n(Cc2ccco2)c2c1C(C(F)(F)F)(C(F)(F)F)N=C(CCc1ccccc1)N2	-3	1	7	0	-12	2	.	.
O=C(C[C@H]1C[C@H](C(=O)N2CCCCC2)[C@@]2(CCc3ccccc3)c3[nH]c4cc(-c5ccco5)ccc4c3CCN2C1=O)NCCC1=CCCCC1	57*	2	13	-69	-2	4	-3	-6
CC1(C(=O)NS(=O)(=O)c2cccc(C#N)c2)CCN1C(=O)Cc1ccc(Cl)cc1Cl (centres undefined)	.	2	-8	-1	2	.	.	.

Screening data (PubChem)
